ChEMBL document CHEMBL1157567, “Design, synthesis, and evaluation of 2-methyl- and 2-amino-N-aryl-4,5-dihydrothiazolo[4,5-h]quinazolin-8-amines as ring-constrained 2-anilino-4-(thiazol-5-yl)pyrimidine cyclin-dependent kinase inhibitors” (J Med Chem, 2010)
Activity calls are given as the source filed them. The calls are words filed in the database; no cut-off is given here.

What was measured:
[1] = target: Cyclin-dependent kinase 1/cyclin B1 (Homo sapiens, UniProt P06493); experiment: inhibition of CDK1/Cyclin B; format: protein-complex assay
In short: (§1)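 Kinase activity measured over 10-point dose-response curves to give IC50; apparent Ki derived from IC50 using the ATP Km of each kinase.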

[2] = target: Cyclin-dependent kinase 2/cyclin E1 (Homo sapiens, UniProt P24941); experiment: inhibition of CDK2/Cyclin E; format: protein-complex assay; in short: as §1
[3] = target: Cyclin-dependent kinase 4/cyclin D1 (Homo sapiens, UniProt P11802); experiment: inhibition of CDK4/Cyclin D1; format: protein-complex assay; in short: as §1
[4] = target: Cyclin-dependent kinase 7/ cyclin H (Homo sapiens, UniProt P50613); experiment: inhibition of CDK7/Cyclin H/MAT1; format: protein-complex assay; in short: as §1
CDK9/cyclin T1 = CDK9/cyclin T1 (Homo sapiens, UniProt P50750); experiment: inhibition of CDK9/CyclinT1; format: protein-complex assay; in short: as §1
WI-38 [5] = experiment: Induction of apoptosis in human WI38 cells assessed as caspase 3/7 activity at 2.5 uM after 24 hrs […]; format: functional, cell-based
In short: (§2)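 Caspase-3/7 luminescent assay: 10 000 cells seeded per well, treated 24 h; detection reagent added directly at equal volume to medium, read after further 30 min at room temperature.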

A549 = experiment: Antiproliferative activity against human A549 cells after 72 hrs by MTT assay; format: functional, cell-based; conditions: A549, 72 h
In short: (§3)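 MTT (thiazolyl blue tetrazolium) colorimetric viability read-out after 72 h continuous exposure of cultured cells to test compound.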

HeLa = experiment: Antiproliferative activity against human HeLa cells after 72 hrs by MTT assay; format: functional, cell-based; in short: as §3
HT-29 = experiment: Antiproliferative activity against human HT-29 cells after 72 hrs by MTT assay; format: functional, cell-based; conditions: HT-29, 72 h; in short: as §3
MCF7 = experiment: Antiproliferative activity against human MCF7 cells after 72 hrs by MTT assay; format: functional, cell-based; conditions: MCF7, 72 h; in short: as §3
SAOS-2 = experiment: Antiproliferative activity against human Saos2 cells after 72 hrs by MTT assay; format: functional, cell-based; conditions: SAOS-2, 72 h; in short: as §3
[6] = target: T1, Cyclin-dependent kinase (Homo sapiens) (UniProt P06493+P11802+P24941+Q00535+Q00534+P50613+Q00526+Q00536+Q07002+P49336+Q00537+P21127+Q96Q40+Q9BWU1+O94921+P50750+Q15131+Q14004+Q8IZL9+Q9NYV4); experiment: Inhibition of CDK in human A2780 cells assessed as reduction of RNAP2 phosphorylation at Ser2 site at 5 uM after 6 hrs by Western bloting; format: cell-based
In short: (§4)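 Total cell lysate protein (10 µg) resolved on reducing 4-12% gradient SDS-PAGE after 6 h treatment at 5 µM; probed for RNAP-II phospho-Ser2 and phospho-Ser5 CTD alongside total RNAP-II.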

[7] = target: T1, Cyclin-dependent kinase (Homo sapiens); experiment: Inhibition of CDK in human A2780 cells assessed as reduction of RNAP2 phosphorylation at Ser5 site at 5 uM after 6 hrs by Western bloting; format: cell-based; in short: as §4
[8] = target: T1, Cyclin-dependent kinase (Homo sapiens); experiment: Inhibition of CDK in human A2780 cells assessed as reduction of pRb levels at 5 uM after 6 hrs by Western bloting; format: cell-based
[9] = target: T1, Cyclin-dependent kinase (Homo sapiens); experiment: Inhibition of CDK in human A2780 cells assessed as increase in p53 levels at 5 uM after 6 hrs by Western bloting; format: cell-based
A2780 [10] = experiment: Induction of apoptosis in human A2780 cells assessed as caspase 3/7 activity at 2.5 uM after 24 hrs […]; format: functional, cell-based; in short: as §2
A2780 [11] = experiment: Induction of apoptosis in human A2780 cells assessed as TUNEL-positive cells at 5 uM after 24 hrs by TUNEL assay-based flow cytometric analysis; format: functional
In short: (§5)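 Cells exposed 24 h to 5 µM compound or assay diluent alone; TUNEL labelling with flow cytometry, 10 000 cells collected; apoptotic (TUNEL-positive) fraction gated against DNA-content cell cycle stage.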

WI-38 [12] = experiment: Induction of apoptosis in human WI38 cells assessed as TUNEL-positive cells at 5 uM after 24 hrs by TUNEL assay-based flow cytometric analysis; format: functional; in short: as §5

Sequence of Cyclin-dependent kinase 4/cyclin D1 (P11802 whole entry): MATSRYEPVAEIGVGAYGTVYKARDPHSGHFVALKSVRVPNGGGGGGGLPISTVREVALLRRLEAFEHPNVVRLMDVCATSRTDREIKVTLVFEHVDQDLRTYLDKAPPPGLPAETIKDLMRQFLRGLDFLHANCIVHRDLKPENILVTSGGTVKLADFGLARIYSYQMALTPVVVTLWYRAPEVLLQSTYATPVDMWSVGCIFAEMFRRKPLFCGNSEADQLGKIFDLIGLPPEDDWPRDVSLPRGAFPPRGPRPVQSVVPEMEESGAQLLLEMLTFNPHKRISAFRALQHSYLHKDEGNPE
Sequence of Cyclin-dependent kinase 4/cyclin D1 (P24385 whole entry, further chain): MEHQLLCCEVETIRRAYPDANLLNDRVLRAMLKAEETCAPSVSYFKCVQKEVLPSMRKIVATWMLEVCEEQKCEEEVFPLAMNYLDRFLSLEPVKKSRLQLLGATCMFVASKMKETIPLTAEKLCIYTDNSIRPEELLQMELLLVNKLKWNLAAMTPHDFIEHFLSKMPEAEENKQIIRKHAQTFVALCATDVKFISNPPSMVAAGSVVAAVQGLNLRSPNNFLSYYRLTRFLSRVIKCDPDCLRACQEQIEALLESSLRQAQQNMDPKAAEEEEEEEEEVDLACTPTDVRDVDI
Sequence of Cyclin-dependent kinase 1/cyclin B1 (P06493 whole entry): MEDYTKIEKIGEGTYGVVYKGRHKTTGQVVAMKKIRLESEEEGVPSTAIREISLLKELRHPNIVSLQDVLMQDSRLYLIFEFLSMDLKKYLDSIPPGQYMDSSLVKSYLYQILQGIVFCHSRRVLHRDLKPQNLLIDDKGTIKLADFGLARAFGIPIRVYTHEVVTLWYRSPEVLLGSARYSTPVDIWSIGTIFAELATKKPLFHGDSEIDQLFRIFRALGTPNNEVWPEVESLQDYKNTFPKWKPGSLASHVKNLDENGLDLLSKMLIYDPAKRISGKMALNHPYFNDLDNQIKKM
Sequence of Cyclin-dependent kinase 1/cyclin B1 (P14635 whole entry, further chain): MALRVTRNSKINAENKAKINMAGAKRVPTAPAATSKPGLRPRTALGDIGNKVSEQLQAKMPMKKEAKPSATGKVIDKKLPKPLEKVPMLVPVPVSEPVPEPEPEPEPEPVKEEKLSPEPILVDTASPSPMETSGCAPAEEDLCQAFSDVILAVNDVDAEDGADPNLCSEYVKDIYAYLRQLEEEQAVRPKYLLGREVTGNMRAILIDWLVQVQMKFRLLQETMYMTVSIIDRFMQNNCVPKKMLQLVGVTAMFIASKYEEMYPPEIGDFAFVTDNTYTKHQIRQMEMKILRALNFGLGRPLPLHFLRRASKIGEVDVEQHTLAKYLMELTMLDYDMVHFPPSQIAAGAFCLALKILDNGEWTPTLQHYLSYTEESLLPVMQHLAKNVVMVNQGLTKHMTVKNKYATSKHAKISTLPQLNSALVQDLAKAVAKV
Sequence of Cyclin-dependent kinase 7/ cyclin H (P51946 whole entry): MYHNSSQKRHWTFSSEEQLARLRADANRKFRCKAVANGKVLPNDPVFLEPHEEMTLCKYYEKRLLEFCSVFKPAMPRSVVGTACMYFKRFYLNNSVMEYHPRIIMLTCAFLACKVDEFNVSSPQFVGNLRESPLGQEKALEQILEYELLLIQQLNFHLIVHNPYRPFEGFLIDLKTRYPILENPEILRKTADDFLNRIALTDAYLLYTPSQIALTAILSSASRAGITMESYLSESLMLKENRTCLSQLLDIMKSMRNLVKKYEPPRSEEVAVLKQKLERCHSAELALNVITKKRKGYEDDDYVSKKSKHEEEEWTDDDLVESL
Sequence of Cyclin-dependent kinase 7/ cyclin H (P50613 whole entry): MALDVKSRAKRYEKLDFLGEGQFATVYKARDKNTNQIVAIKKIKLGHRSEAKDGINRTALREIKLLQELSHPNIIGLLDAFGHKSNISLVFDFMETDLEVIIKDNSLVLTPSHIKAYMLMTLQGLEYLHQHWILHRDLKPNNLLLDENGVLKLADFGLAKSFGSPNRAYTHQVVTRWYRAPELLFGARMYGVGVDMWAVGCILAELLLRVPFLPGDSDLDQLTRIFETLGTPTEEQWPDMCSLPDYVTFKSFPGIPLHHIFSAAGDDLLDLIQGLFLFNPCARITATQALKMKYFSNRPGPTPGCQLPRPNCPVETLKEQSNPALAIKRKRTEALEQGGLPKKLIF
Sequence of CDK9/cyclin T1 (O60563 whole entry): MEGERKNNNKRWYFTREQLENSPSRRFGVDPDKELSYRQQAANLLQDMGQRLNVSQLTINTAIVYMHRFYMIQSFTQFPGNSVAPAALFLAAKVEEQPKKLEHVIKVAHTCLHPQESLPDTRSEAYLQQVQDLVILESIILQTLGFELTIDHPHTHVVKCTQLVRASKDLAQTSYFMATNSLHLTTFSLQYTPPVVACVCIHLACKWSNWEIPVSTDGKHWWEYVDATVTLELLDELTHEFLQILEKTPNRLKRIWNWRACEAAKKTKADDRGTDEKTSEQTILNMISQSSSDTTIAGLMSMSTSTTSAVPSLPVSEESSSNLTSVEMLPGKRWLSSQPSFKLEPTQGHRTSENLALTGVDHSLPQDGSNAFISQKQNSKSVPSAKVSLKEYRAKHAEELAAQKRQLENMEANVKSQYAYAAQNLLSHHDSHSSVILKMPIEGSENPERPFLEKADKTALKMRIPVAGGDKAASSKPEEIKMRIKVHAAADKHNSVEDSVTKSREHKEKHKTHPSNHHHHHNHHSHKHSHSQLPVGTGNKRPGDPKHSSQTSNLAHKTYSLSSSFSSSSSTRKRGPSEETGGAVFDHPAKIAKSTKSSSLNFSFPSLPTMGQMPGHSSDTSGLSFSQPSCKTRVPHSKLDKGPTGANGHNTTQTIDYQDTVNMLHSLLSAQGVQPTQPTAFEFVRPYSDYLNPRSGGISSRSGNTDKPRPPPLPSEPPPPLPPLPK
Sequence of CDK9/cyclin T1 (P50750 whole entry): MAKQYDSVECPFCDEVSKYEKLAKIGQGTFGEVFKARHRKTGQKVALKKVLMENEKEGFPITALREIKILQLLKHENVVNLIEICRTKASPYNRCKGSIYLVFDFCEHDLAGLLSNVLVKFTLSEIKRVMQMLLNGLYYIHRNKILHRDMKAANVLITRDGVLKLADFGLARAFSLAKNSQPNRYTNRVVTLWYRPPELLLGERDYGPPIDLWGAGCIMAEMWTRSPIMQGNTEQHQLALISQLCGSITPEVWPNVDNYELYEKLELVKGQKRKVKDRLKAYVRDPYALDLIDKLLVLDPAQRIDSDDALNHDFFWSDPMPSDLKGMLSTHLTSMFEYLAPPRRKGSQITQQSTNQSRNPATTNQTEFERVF

Row | Compound | Ki [1] | Ki [2] | Ki [3] | Ki [4] | Ki (CDK9/cyclin T1) | also measured
1 | Cc1nc2c(s1)-c1nc(Nc3ccc(N4CCOCC4)cc3)ncc1CC2 | 15 µM | 0.2 µM | > 10 µM | 1 µM | 0.64 µM | 
2 | Cc1nc2c(s1)-c1nc(N)ncc1CC2 | > 10 µM | > 10 µM | > 10 µM | > 10 µM | > 10 µM | 
3 | Cc1nc2c(s1)-c1nc(N(C)c3cccc([N+](=O)[O-])c3)ncc1CC2 | 2.7 µM | 0.59 µM | > 10 µM | 1.8 µM | 12 µM | 
4 | Nc1nc2c(s1)-c1nc(Nc3ccccc3)ncc1CC2 | 0.63 µM | 0.088 µM | 0.33 µM | 1.2 µM | 0.11 µM | 
5 | Cc1nc2c(s1)-c1nc(Nc3cccc(O)c3)ncc1CC2 | 0.36 µM | 0.011 µM | 0.58 µM | 0.053 µM | 0.032 µM | 
6 | Cc1nc2c(s1)-c1nc(Nc3ccc(N(C)C)cc3)ncc1CC2 | 2.5 µM | 0.01 µM | 0.037 µM | 0.06 µM | 0.64 µM | 
7 | Cc1nc2c(s1)-c1nc(Nc3ccccc3)ncc1CC2 | 0.75 µM | 0.001 µM | 0.9 µM | 2.2 µM | 0.26 µM | 
8 | Cc1nc2ccc3cnc(Nc4ccccc4)nc3c2s1 | 1.7 µM | 0.024 µM | 2.7 µM | > 10 µM | > 10 µM | 
9 | Cc1nc2ccc3cnc(N(C)c4cccc([N+](=O)[O-])c4)nc3c2s1 | 7.5 µM | 1.6 µM | > 10 µM | > 10 µM | > 10 µM | 
10 | COC(=O)c1ccc(Nc2ncc3c(n2)-c2sc(C)nc2CC3)cc1 | 0.7 µM | 0.92 µM | 2.4 µM | 6.3 µM | 0.67 µM | 
11 | Cc1nc2c(s1)-c1nc(Nc3ccc(C(F)(F)F)cc3)ncc1CC2 | 0.96 µM | 0.16 µM | 4.9 µM | > 10 µM | 1.9 µM | 
12 | Cc1nc2c(s1)-c1nc(Nc3cccc([N+](=O)[O-])c3)ncc1CC2 | 0.32 µM | 0.023 µM | 2 µM | 0.79 µM | 0.002 µM | Activity (WI-38 [5]): inactive; IC50 (A549): 0.69 µM; IC50 (HeLa): 1.1 µM; IC50 (HT-29): 1.4 µM; IC50 (MCF7): 1.7 µM; IC50 (SAOS-2): 1.2 µM; Activity [6]: Active; Activity [7]: Active; Activity [8]: Active; Activity [9]: Active; Activity (A2780 [10]): Active; Activity (A2780 [11]): 20%; Activity (WI-38 [12]): 0.7%

The next compounds have a lower Ki [1] than those just listed; values first:

Row | Ki [1] | Ki [2] | Ki [3] | Ki [4] | Ki (CDK9/cyclin T1) | Compound | also measured
13 | 0.019 µM | 0.025 µM | 0.04 µM | 1.4 µM | 1.2 µM | Cc1nc2c(s1)-c1nc(Nc3ccc(Cl)nc3)ncc1CC2 | 
14 | 0.098 µM | 0.031 µM | 0.47 µM | 0.5 µM | 0.16 µM | CN(C)c1ccc(Nc2ncc3c(n2)-c2sc(N)nc2CC3)cc1 | 
15 | 0.2 µM | 0.001 µM | 0.54 µM | 0.3 µM | 0.49 µM | Cc1nc2c(s1)-c1nc(Nc3ccc(O)cc3)ncc1CC2 | 
16 | 0.31 µM | 0.13 µM | > 10 µM | 4.8 µM | 0.14 µM | Cc1nc2c(s1)-c1nc(Nc3ccc([N+](=O)[O-])cc3)ncc1CC2 | 
17 | 0.078 µM | 0.049 µM | 0.12 µM | 1.1 µM | 1 µM | COc1ccc(Nc2ncc3c(n2)-c2sc(C)nc2CC3)cn1 | 
18 | 0.018 µM | 0.001 µM | 0.13 µM | 0.14 µM | 0.003 µM | Nc1nc2c(s1)-c1nc(Nc3cccc([N+](=O)[O-])c3)ncc1CC2 | 
